Blank lines part the entries; values can stand above or below the compound they belong to. The source made the active and inactive calls. No cut-off for these calls is given here.
What was measured:
Mus musculus = experiment: Inhibition of aurora B in human COLO205 cells xenografted in CD1 mouse assessed as reduction of phosphorylated histone H3 level at 50 mg/kg, po after 3 to 6 hrs by immunofluorescence-based flow cytometry; assay type: functional; conditions: CD1, COLO 205
In short: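 Mice carried established COLO 205 xenografts of about 300 mm3 and received a single oral dose of vehicle or 50 mg/kg (N = 12 per group). Tumors were harvested at 3, 6 and 24 h (N = 4 per time point). p-Histone H3 was measured by immunofluorescence-based flow cytometry as the percentage of positive cells in G2/M. Groups were compared with ANOVA and Scheffe's post hoc test against vehicle.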

[1] = Drug level in human COLO205 cells xenografted in CD1 mouse plasma at 50 mg/kg, po after 24 hrs; assay type: ADME, organism-based, COLO 205; design: dose 50 mg/kg, route oral
In short: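 COLO 205 xenograft-bearing mice received a single 50 mg/kg oral dose (N = 12 per group). Plasma was sampled at 3, 6 and 24 h (N = 4 per time point) and analyzed for drug concentration. Results are reported as mean ± SD.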

[2] = Protein binding in mouse plasma at 10 uM by ultrafiltration; assay type: ADME, cell-free; conditions: read-out: PPB
Aurora kinase B [3] = target: T1, Aurora kinase B (Homo sapiens, UniProt Q96GD4); experiment: Inhibition of aurora B autophosphorylation in human HeLa cells at 0.313 uM after 3 hrs by Western blotting
HeLa = experiment: Induction of morphological changes in human HeLa cells at […] after 48 hrs using DAPI staining by microscopic analysis
Aurora kinase B [4] = target: T1, Aurora kinase B; experiment: Inhibition of aurora B in human HeLa cells assessed as reduction of histone H3 phosphorylation at Ser10 at 0.313 uM after 24 hrs by flow cytometry
Angiopoietin-1 receptor = Angiopoietin-1 receptor (Homo sapiens, UniProt Q02763); experiment: Inhibition of Tie-2 by HTRF assay
In short: (§1)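 Enzyme inhibition was run with ATP at its Km for each kinase. Values are averages of at least two determinations.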

[5] = target: Mast/stem cell growth factor receptor Kit (Homo sapiens, UniProt P10721); experiment: Inhibition of c-Kit by HTRF assay; in short: as §1
[6] = target: Proto-oncogene tyrosine-protein kinase Src (Homo sapiens, UniProt P12931); experiment: Inhibition of Src by HTRF assay; in short: as §1
[7] = target: Hepatocyte growth factor receptor (Homo sapiens, UniProt P08581); experiment: Inhibition of c-Met by HTRF assay; in short: as §1
[8] = target: Cyclin-dependent kinase 2 (Homo sapiens, UniProt P24941); experiment: Inhibition of CDK2 by HTRF assay; in short: as §1

T1 sequence (Q96GD4 whole entry): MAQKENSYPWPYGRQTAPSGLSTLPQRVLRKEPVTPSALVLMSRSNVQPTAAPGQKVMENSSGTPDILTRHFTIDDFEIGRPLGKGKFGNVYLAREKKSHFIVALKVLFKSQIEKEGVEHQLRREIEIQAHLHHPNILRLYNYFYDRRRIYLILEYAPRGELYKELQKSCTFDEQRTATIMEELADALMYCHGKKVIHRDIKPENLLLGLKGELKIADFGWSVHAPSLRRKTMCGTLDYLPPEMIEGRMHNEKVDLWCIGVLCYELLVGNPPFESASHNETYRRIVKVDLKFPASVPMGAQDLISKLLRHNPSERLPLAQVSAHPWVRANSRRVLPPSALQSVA
Chain of Mast/stem cell growth factor receptor Kit (P10721 whole entry): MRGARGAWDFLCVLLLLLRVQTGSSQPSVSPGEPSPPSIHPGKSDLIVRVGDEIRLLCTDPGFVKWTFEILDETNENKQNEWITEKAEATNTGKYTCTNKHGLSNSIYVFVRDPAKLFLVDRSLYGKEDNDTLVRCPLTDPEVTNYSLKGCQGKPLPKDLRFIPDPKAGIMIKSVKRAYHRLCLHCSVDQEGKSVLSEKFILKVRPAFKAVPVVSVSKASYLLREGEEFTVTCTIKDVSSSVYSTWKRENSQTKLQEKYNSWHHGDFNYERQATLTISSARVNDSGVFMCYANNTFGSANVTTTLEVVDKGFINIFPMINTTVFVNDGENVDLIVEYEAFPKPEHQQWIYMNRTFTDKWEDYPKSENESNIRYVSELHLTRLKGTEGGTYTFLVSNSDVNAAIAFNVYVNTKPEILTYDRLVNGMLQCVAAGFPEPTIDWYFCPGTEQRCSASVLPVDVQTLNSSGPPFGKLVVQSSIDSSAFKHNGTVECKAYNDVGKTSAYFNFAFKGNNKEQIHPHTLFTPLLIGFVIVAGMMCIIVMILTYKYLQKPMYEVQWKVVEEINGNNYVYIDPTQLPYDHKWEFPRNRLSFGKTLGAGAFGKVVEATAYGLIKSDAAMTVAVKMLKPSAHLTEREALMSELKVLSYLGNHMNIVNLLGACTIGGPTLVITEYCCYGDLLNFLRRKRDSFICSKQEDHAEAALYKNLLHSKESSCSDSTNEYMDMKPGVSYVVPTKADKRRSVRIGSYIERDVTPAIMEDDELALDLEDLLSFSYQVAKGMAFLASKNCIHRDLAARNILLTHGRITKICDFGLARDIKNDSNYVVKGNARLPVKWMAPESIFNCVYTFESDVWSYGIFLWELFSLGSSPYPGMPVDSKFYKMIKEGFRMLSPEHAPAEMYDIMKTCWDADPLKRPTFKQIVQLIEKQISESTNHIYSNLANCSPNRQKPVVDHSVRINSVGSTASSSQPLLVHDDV
Chain of Proto-oncogene tyrosine-protein kinase Src (P12931 2-536 limits assumed): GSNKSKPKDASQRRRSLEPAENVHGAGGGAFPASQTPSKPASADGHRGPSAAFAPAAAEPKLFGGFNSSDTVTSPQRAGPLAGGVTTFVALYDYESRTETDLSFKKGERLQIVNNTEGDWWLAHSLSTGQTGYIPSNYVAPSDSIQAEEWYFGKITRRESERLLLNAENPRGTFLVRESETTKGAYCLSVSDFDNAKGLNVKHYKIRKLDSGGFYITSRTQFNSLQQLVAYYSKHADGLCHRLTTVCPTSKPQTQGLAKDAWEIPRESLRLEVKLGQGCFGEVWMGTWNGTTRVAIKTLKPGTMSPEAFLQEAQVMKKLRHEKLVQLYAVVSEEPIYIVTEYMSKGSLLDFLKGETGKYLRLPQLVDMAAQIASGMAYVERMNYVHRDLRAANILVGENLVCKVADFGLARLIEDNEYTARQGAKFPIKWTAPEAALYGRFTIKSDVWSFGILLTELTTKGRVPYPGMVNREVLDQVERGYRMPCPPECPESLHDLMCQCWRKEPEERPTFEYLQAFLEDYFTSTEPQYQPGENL
Chain of Hepatocyte growth factor receptor (P08581 whole entry): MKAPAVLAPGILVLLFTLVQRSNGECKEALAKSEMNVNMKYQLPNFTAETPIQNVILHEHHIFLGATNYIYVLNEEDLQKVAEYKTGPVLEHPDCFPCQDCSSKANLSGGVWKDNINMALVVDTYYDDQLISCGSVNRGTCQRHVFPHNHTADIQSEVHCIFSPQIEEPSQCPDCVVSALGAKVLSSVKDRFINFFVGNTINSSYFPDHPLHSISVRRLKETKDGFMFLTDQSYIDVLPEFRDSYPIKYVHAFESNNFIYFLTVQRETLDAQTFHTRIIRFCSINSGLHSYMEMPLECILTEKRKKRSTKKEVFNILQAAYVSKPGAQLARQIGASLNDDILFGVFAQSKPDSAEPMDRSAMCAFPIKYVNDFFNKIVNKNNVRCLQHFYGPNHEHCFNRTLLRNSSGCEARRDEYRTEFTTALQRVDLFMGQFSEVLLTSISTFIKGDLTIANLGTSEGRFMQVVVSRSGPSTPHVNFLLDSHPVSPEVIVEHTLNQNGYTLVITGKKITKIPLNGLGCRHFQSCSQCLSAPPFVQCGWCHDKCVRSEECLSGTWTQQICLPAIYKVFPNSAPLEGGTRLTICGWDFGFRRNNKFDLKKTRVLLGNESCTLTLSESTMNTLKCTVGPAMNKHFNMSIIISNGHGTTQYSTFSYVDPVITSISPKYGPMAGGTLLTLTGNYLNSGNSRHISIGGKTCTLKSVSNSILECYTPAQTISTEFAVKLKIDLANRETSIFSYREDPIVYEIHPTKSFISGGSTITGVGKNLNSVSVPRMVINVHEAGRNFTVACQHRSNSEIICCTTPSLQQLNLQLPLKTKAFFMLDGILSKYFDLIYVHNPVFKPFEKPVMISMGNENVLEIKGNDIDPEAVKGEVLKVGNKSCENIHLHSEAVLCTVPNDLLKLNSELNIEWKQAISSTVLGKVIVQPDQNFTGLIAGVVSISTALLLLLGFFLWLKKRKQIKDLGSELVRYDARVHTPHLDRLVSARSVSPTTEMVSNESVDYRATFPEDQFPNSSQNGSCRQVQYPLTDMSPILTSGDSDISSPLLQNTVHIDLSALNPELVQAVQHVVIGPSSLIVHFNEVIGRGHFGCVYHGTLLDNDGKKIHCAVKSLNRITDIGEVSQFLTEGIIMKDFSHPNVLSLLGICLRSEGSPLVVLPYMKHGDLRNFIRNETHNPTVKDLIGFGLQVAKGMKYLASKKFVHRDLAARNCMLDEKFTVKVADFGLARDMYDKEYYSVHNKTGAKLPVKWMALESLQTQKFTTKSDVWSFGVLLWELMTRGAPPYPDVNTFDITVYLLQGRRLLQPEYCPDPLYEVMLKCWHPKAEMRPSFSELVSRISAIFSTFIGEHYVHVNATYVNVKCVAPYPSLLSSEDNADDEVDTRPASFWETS
Chain of Angiopoietin-1 receptor (Q02763 whole entry): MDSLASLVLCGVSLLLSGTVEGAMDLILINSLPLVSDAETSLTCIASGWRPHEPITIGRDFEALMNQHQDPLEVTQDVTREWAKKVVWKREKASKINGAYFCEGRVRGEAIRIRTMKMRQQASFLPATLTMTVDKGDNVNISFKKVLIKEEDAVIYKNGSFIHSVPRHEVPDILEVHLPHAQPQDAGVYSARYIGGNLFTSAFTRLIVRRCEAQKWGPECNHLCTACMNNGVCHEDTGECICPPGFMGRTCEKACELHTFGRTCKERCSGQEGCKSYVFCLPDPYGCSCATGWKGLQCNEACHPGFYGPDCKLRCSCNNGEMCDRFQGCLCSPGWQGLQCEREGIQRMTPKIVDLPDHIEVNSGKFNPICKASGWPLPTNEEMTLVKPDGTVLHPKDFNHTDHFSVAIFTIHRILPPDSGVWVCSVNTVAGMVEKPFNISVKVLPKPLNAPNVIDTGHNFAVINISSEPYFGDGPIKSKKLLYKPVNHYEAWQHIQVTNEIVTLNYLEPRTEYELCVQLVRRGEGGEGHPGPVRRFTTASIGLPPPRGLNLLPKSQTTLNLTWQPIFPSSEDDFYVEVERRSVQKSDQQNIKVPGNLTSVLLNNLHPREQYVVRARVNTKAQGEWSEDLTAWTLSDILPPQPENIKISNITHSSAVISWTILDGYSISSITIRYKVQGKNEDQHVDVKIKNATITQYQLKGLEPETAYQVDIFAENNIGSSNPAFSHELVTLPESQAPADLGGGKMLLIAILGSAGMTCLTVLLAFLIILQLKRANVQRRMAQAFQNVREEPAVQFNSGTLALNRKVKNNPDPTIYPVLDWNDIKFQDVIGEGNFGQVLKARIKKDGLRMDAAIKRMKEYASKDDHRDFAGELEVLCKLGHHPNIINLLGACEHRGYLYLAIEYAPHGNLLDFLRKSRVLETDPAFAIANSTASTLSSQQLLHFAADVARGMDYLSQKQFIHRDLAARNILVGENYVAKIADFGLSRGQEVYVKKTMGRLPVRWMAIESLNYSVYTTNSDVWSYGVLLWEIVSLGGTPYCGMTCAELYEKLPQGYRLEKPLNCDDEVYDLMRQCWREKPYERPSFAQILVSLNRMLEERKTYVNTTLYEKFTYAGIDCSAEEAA

concentration at 24 h [1]: 2.46 µg/mL
fraction unbound at 10 µM [2]: < 0.001
Activity (Aurora kinase B [3]): Active
Activity (Aurora kinase B [4]): Active
SMILES: CNc1nccc(-c2cccnc2Oc2ccc(Nc3nnc(-c4ccc(F)cc4)c4ccccc34)cc2)n1
inhibition in vivo at 50 mg/kg (Mus musculus): ≥ 96%
Activity (HeLa): Active

IC50 (Angiopoietin-1 receptor): 0.63 µM
IC50 [5]: 1.35 µM
IC50 [6]: 5.75 µM
SMILES: CNc1nccc(-c2cccnc2Oc2ccc(NC(=O)c3cccc(C(F)(F)F)c3)cc2C)n1

IC50 [7]: > 1 µM
IC50 [8]: > 1 µM
SMILES: CNc1nccc(-c2cccnc2Oc2ccc(NC(=O)c3ccccc3Nc3ccccc3)cc2)n1

From ChEMBL document CHEMBL1240487, “Discovery of a potent, selective, and orally bioavailable pyridinyl-pyrimidine phthalazine aurora kinase inhibitor” (J Med Chem, 2010)
